Calls of active or inactive are those of the source. The calls are words filed in the database; no cut-off is given here.

One may read the IC50 as the point on the concentration scale where inhibition reaches its midpoint.

The target of one assay is Tubulin (Sus scrofa) (UniProt P02554+P02550). Nature of the assay: Inhibition of pig brain tubulin polymerization in mouse B16-F10 cells assessed as disruption of microtubule network at 100 nM measured for 6 hrs by immunofluorescence assay. It is filed as cell-based. An outline of the steps: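 B16-F10 cells on glass coverslips exposed 6 h to test agent or 0.1% DMSO vehicle, fixed in 4% paraformaldehyde, permeabilized with 0.2% Triton X-100 in PBS, blocked 30 min with goat serum, then anti-β-tubulin monoclonal 1 h at 37 °C, fluorescent secondary and DAPI nuclear stain. Microtubule network judged by fluorescence or confocal microscopy.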
Chain of Tubulin (Sus scrofa) (P02550 whole entry, looked up): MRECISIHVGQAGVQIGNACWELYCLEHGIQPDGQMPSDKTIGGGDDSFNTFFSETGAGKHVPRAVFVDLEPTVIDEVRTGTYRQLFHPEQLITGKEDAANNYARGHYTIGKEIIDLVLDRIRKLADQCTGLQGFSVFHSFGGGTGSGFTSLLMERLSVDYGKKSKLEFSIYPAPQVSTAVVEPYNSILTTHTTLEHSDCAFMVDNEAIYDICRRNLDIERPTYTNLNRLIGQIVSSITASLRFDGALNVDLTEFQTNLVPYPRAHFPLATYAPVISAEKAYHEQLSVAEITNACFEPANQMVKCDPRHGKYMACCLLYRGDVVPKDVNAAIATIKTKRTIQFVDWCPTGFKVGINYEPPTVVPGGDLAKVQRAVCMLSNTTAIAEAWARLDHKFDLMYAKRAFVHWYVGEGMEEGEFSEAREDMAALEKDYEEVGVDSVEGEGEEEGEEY
Chain of Tubulin (Sus scrofa) (P02554 whole entry, looked up): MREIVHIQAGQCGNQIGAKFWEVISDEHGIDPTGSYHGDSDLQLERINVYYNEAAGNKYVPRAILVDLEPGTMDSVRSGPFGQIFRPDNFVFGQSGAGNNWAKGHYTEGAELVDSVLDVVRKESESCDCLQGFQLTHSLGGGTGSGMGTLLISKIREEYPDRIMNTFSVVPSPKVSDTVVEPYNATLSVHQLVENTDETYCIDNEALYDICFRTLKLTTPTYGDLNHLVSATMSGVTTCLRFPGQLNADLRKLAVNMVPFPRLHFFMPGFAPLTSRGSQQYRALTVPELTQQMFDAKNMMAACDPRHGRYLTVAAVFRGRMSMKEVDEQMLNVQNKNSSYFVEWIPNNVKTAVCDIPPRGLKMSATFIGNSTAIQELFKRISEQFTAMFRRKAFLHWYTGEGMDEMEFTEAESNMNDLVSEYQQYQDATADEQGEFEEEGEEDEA

For the next assay, the target named is Tubulin (Sus scrofa, UniProt P02554+P02550). The assay can be described thus: Inhibition of pig brain tubulin polymerization by spectrometric method. The gist of the method:
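Phosphocellulose-purified pig brain tubulin mixed with graded compound concentrations in PEM buffer (100 mM PIPES, 1 mM MgCl2, 1 mM EGTA) plus 1 mM GTP and 5% glycerol. Absorbance at 340 nm and 37 °C; plateau absorbance used to calculate IC50.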

Assay [1] concerns B16-F10. Nature of the assay: Induction of apoptosis in mouse B16-F10 cells assessed as early apoptotic cells at 25 nM incubated for 48 hrs by Annexin V-FITC/PI analysis (reference value: 1.68 %). The class given is functional.
The test system of a further assay is HCT-116. The assay can be described thus: Antiproliferative activity against human HCT-116 cells assessed as inhibition of cell viability measured for 48 hrs by microplate reader based MTT assay. The class given is functional. The following applies: HCT-116, 48 h. An outline of the steps: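 Cells grown in RPMI-1640 with 10% FBS and seeded at 5000 cells/well. After overnight attachment, compound was added in medium with 0.1% DMSO for 48 h at 37 °C. Read-out was MTT for HCT-116, B16-F10 and A549, and CCK-8 for Jurkat (0.5 mg/mL, 4 h), with absorbance at 570 nm. IC50 from nonlinear regression; at least three independent experiments.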
A general note: Tetrazolium assays rely on reduction of a dye to a coloured formazan, in cell work by metabolically active cells.

Another assay relates to A549. Nature of the assay: Antiproliferative activity against human A549 cells assessed as inhibition of cell viability measured for 48 hrs by microplate reader based CCK-8 assay. The class given is functional. As to conditions: A549, 48 h.
The test system of assay [2] is B16-F10. The assay can be described thus: Antitumor activity against mouse B16-F10 cells allografted in C57BL/6 mouse assessed as tumor growth inhibition at 10 mg/kg, ip administered for 14 days. It is filed as functional. The following applies: B16-F10, 336 h, time 14 day, read-out: TGI. An outline of the steps:
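C57BL/6 mice were inoculated subcutaneously with 3×10⁵ B16-F10 cells in PBS and randomized (n = 8). Drugs in ethanol/polyoxyethylene castor oil/saline (1.25:1.25:7.5) or vehicle alone were given i.p. once daily for 14 days. Mice were sacrificed at day 14 and tumors weighed; TGI(%) = [1 − Wt/Wv] × 100 using mean tumor weights.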

Assay [3] has as its system B16-F10. The assay can be described thus: Antimigratory activity against mouse […] cells assessed as reduction in wound closure measured up to 24 hrs by scratch wound healing assay. It is filed as functional, cell-based. As to conditions: dose 25-100 nM, DDE = dose-dependent effect. An outline of the steps: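 B16-F10 cells seeded overnight; confluent monolayers scratched with a pipette tip and rinsed twice with medium to clear debris. Cells treated with compound for 24 h against a DMSO control. Phase-contrast images taken at 0 and 24 h. Migration distance into the wound, or scratch length, measured by hand. n = 3.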

On to `COc1cc(C(=O)c2csc(-c3ccc(NC(=O)CCCC(=O)Nc4ccccc4N)cc3)n2)cc(OC)c1OC`, for which, at Tubulin (Sus scrofa), the inhibition entry was “Active”. For the same compound, the IC50 on Tubulin turned out to be 12200 nM; in the assay on HCT-116, 50 nM; with A549, 140 nM. For the same compound, the Activity in the assay with B16-F10 [1] was 10.9%; with B16-F10 [3], “Dde”. For the same compound, the inhibition in vivo at 10 mg/kg with B16-F10 [2] stood at 70%.

The values are drawn from ChEMBL document CHEMBL5096187, “Efficient Synthesis and Bioevaluation of Novel Dual Tubulin/Histone Deacetylase 3 Inhibitors as Potential Anticancer Agents” (J Med Chem, 2021).
